Experiments:
[1] = Cytotoxicity in human Huh7.5 cells assessed as reduction in cell viability incubated for 96 hrs by MTT assay; type: cell-based
Outline: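 Huh7.5 cells seeded 24 h before compound addition. Viability read by MTT at 96 h. Eight-step 1:5 serial dilutions in triplicate; CC50 by Reed & Muench; three independent experiments.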

Hepatitis C virus [2] = assay: Antiviral activity against HCV J6/JFH/JC1 infected in human Huh7.5 cells incubated for 72 hrs by In-Cell Western assay; type: functional, organism-based, Hepacivirus hominis; details: J6/JFH/JC1, Huh7.5, 72 h
Outline: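 Huh7.5 cells infected with HCVcc (MOI 0.1) and treated with compound at the same time for 72 h. Cells fixed with PFA, permeabilized, then stained for HCV Core and GAPDH with IR-dye secondaries. Core signal normalized to GAPDH. Eight-step 1:5 dilutions in triplicate; EC50 by Reed & Muench; mean of three experiments.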

[3] = Selectivity index, ratio of CC50 for cytotoxicity in human Huh7.5 cells assessed as reduction in cell viability incubated for 96 hrs by MTT assay to EC50 for antiviral activity against HCV J6/JFH/JC1 infected in human Huh7.5 cells incubated for 72 hrs by In-Cell Western assay; type: toxicity, cell-based; details: read-out: Ratio CC50/EC50
Outline: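 HCVcc (MOI=0.1) infected Huh7.5 cells co-treated with eight-step 1:5 serial dilutions, triplicate wells. After 72 h, fixed, permeabilized, and stained for HCV Core and GAPDH with IR-dye secondaries. Core normalized to GAPDH. CC50 came from MTT at 96 h in uninfected Huh7.5 cells. EC50/CC50 were derived by Reed & Muench, mean ± SD of three independent experiments.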

Hepatitis C virus [4] = assay: Antiviral activity against HCV J6/JFH/JC1 infected in human Huh7.5 cells assessed as reduction in viral RNA levels incubated for 72 hrs by qRT-PCR analysis; type: functional, organism-based, Hepacivirus hominis; details: for EC50: J6/JFH/JC1, Huh7.5, 72 h
Outline: (§1)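 Huh7.5 cells seeded 24 h, then infected with wild-type (or mutant) HCV with compound added at the same time. Incubated 72 h. Intracellular HCV RNA measured by qRT-PCR, 2^-ΔCt method, normalized to GAPDH. Eight-step 1:5 serial dilutions in triplicate; EC50 by Reed & Muench; three independent experiments.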

[5] = Selectivity index, ratio of CC50 for cytotoxicity in African green monkey Vero E6 cells to EC50 for Antiviral activity against Zika virus infected in Vero E6 cells; type: toxicity, cell-based, Vero C1008; details: read-out: Ratio CC50/EC50
[6] = Cytotoxicity in African green monkey Vero E6 cells assessed as reduction in cell viability; type: cell-based, Vero C1008; details: chlorocebus sabaeus
[7] = Selectivity index, ratio of CC50 for cytotoxicity in human Huh7.5 cells assessed as reduction in cell viability incubated for 96 hrs by MTT assay to EC50 antiviral activity against HCV J6/JFH/JC1 infected in human Huh7.5 cells assessed as reduction in viral RNA levels incubated for 72 hrs by qRT-PCR analysis; type: toxicity, cell-based; details: read-out: Ratio CC50/EC50
Outline: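 Selectivity index = CC50/EC50. CC50: Huh7.5 cells seeded at 3×10^4/cm², medium with compound added at 24 h, MTT read at 96 h. EC50: HCVcc-infected Huh7.5 cells treated for 72 h, HCV RNA by qRT-PCR normalised to GAPDH. Serial 1:5 dilutions in eight steps, Reed & Muench calculation, means ± SD of three independent experiments.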

Hepatitis C virus [8] = assay: Antiviral activity against HCV expressing NS5B S282T mutant by qRT-PCR analysis based by Reed-Muench method; type: functional, organism-based, Hepacivirus hominis
Outline: (§2)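 Huh7.5 cells seeded at 3×10^4/cm², infected 24 h later with wild-type or mutant HCV stock while compound or solvent was added at the same time. Intracellular HCV RNA measured by qRT-PCR at 72 h, normalised to GAPDH, 2^-ΔCT method. EC50 by Reed & Muench from eight-step 1:5 serial dilutions, triplicate wells.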

Hepatitis C virus [9] = assay: Antiviral activity against wild type HCV by qRT-PCR analysis based by Reed-Muench method; type: functional, organism-based, Hepacivirus hominis; outline: as §1
[10] = Oral bioavailability in Sprague-Dawley rat 15 mg/kg measured after 0.25 to 72 hrs by LC-MS/MS analysis; type: ADME, organism-based; details: in vivo
[11] = Cytotoxicity in African green monkey Vero cells assessed as reduction in cell viability; type: cell-based; details: chlorocebus sabaeus
Coxsackievirus B3 = assay: Antiviral activity against Coxsackievirus B3 infected in Vero cells assessed as reduction in virus-induced cytopathic effect incubated for 48 hrs by Reed-Muench method; type: functional, organism-based; details: Enterovirus B
[12] = Selectivity index, ratio of CC50 for cytotoxicity in African green monkey Vero cells to EC50 for Antiviral activity against Coxsackievirus B3 infected in Vero cells; type: toxicity, cell-based; details: read-out: Ratio CC50/EC50
Hepatitis C virus [13] = assay: Antiviral activity against HCV expressing NS3 D168V mutant by qRT-PCR analysis based by Reed-Muench method; type: functional, organism-based, Hepacivirus hominis; outline: as §2

Row | Compound | CC50 at 96 h [1] | EC50 (Hepatitis C virus [2]) | selectivity ratio [3] | further results
1 | CN(C)CCN(C)c1ccc(C#N)c(CN2CCN(c3ccc(C#N)cc3)CC2)c1 | 9.05 µM | 1.87 µM | 4 | 
2 | CN(C)CCN(C)c1cccc(CN2CCN(c3ccc(Cl)cc3)CC2)c1 | 13.6 µM | 0.936 µM | 14 | 
3 | Cc1ccc(NCc2cc(N3CCNCC3)ccc2C#N)cc1 | 18.8 µM |  |  | EC50 (Hepatitis C virus [4]): 1.68 µM
4 | N#Cc1ccc(NCCN2CCOCC2)cc1CN1CCN(c2ccc(Cl)cc2)CC1 | 76.3 µM | 4.69 µM | 16 | 
5 | CC1CN(Cc2cc(N(C)CCN(C)C)ccc2C#N)CCN1c1ccc(Cl)cc1 (stereo not given) | 13.7 µM | 0.321 µM | 42 | 
6 | CCC(=O)N(C)CCN(C)c1ccc(C#N)c(CN2CCN(c3ccc(Cl)cc3)CC2)c1 | 40 µM | 7.29 µM | 5 | 
7 | CN1CCCN(c2ccc(C#N)c(CN3CCN(c4ccc(Cl)cc4)CC3)c2)CC1 | 12.5 µM | 0.153 µM | 81 | 
8 | CN1CCN(c2ccc(C#N)c(CN3CCN(c4ccc(Cl)cc4)CC3)c2)CC1 | 16.1 µM | 0.783 µM | 20 | 
9 | CN(C)CCCN(C)c1ccc(C#N)c(CN2CCN(c3ccc(Cl)cc3)CC2)c1 | 15.6 µM | 0.423 µM | 36 | 
10 | CN(C)CCN(C)c1ccc(C#N)c(CN2CCN(Cc3ccc(Cl)cc3)CC2)c1 | 15.6 µM | 1.05 µM | 14 | 
11 | N#Cc1ccc(N2CCNC(=O)C2)cc1CN1CCN(c2ccc(Cl)cc2)CC1 | > 200 µM | 79.4 µM | > 2 | 
12 | CN(C)CCNc1ccc(C#N)c(CN2CCN(c3ccc(Cl)cc3)CC2)c1 | 14.8 µM | 0.952 µM | 15 | 
13 | Cc1cc(Cl)ccc1N1CCN(Cc2cc(N(C)CCN(C)C)ccc2C#N)CC1 | 10.1 µM | 0.203 µM | 49 | 
14 | N#Cc1ccc(NCc2ccccn2)cc1CN1CCN(c2ccc(Cl)cc2)CC1 | > 200 µM | 13.7 µM | > 14 | 
15 | NC(=O)c1ncn([C@@H]2O[C@H](CO)[C@@H](O)[C@H]2O)n1 [RIBAVIRIN] |  |  |  | selectivity ratio [5]: > 6; CC50 [6]: > 200 µM
16 | Cc1ccc(N(C)Cc2cc(N3CCN(C)CC3)ccc2C#N)cc1 | 82 µM |  |  | EC50 (Hepatitis C virus [4]): 0.89 µM
17 | CN(C)CCN(C)c1ccc(C#N)c(CN2CCN(c3ccc(Cl)cc3Cl)CC2)c1 | 9.85 µM | 0.166 µM | 59 | 
18 | CC(C)OC(=O)[C@H](C)N[P@](=O)(OC[C@H]1O[C@@H](n2ccc(=O)[nH]c2=O)[C@](C)(F)[C@@H]1O)Oc1ccccc1 [SOFOSBUVIR] | > 200 µM | 0.104 µM | > 1920 | selectivity ratio [7]: > 4350; EC50 (Hepatitis C virus [8]): 0.148 µM; EC50 (Hepatitis C virus [9]): 0.0294 µM; EC50 (Hepatitis C virus [4]): 0.046 µM
19 | COc1ccc(N2CCN(Cc3cc(N(C)CCN(C)C)ccc3C#N)CC2)cc1 | 45.5 µM | 1.44 µM | 31 | 
20 | CN(C)CCN(C)c1ccc(C#N)c(CN2CCNCC2)c1 | > 200 µM | 35 µM | > 5 | 
21 | CN(C)c1ccc(C#N)c(CN2CCN(c3ccc(Cl)cc3)CC2)c1 | > 200 µM | 57.5 µM | > 3 | 
22 | CN(C)CCN(C)c1ccc(C#N)c(CN2CCN(c3ccc(Br)cc3)CC2)c1 | 13.3 to 15.6 µM | 0.104 µM | 128 | selectivity ratio [7]: 503; Activity (Hepatitis C virus [4]; Hepacivirus hominis): Dose-dependent effect; EC50 (Hepatitis C virus [4]): 0.031 µM
23 | N#Cc1ccc(N2CCC(N3CCCC3)CC2)cc1CN1CCN(c2ccc(Cl)cc2)CC1 | 13.5 µM | 0.318 µM | 42 | 
24 | N#Cc1ccc(N2CCNCC2)cc1CN1CCN(c2ccc(Cl)cc2)CC1 | 13.7 µM | 0.657 µM | 20 | 

Row | Compound | CC50 at 96 h [1] | EC50 (Hepatitis C virus [2]) | selectivity ratio [3] | further results
25 | Cc1ccc(NCc2cc(N3CCOCC3)ccc2C#N)cc1 | 133 µM |  |  | EC50 (Hepatitis C virus [4]): > 66.7 µM
26 | N#Cc1ccc(OCCN2CCCC2)cc1CN1CCN(c2ccc(Cl)cc2)CC1 | 16.6 µM | 0.814 µM | 20 | 
27 | COc1ccc(NCc2cc(N3CCN(C)CC3)ccc2C#N)cc1 | 48.2 µM |  |  | EC50 (Hepatitis C virus [4]): 2.14 µM
28 | CN(C)CCN(C)c1ccc(C#N)cc1CN1CCN(c2ccc(Cl)cc2)CC1 | 14.6 µM | 1.33 µM | 11 | 
29 | CC(C)CCNc1ccc(C#N)c(CN2CCN(c3ccc(Cl)cc3)CC2)c1 | > 200 µM | 119 µM | > 1 | 
30 | CCN1CCCC1CNc1ccc(C#N)c(CN2CCN(c3ccc(Cl)cc3)CC2)c1 (stereo not given) | 7.64 µM | 0.454 µM | 16 | 
31 | CN(C)CCN(C)c1ccc(C#N)c(CN2CCN(c3ccc(Cl)cc3[N+](=O)[O-])CC2)c1 | 12.5 µM | 0.217 µM | 57 | 
32 | CN(C)CCN(C)c1ccc(C#N)c(CN2CCN(c3ccc(F)cc3)CC2)c1 | 52.1 µM | 0.749 µM | 70 | 
33 | CN(C)CCN(C)c1ccc(C#N)c(CN2CCN(c3ccc(N)cc3)CC2)c1 | 55.2 µM | 6.43 µM | 8 | 
34 | Cc1ccc(NCc2cc(N3CCCCC3)ccc2C#N)cc1 | 11.4 µM |  |  | EC50 (Hepatitis C virus [4]): > 7.41 µM
35 | CN1CCN(c2ccc(C#N)c(CNc3ccc(Cl)cc3)c2)CC1 | 18.3 µM |  |  | EC50 (Hepatitis C virus [4]): 0.42 µM
36 | CN(C)CCN(C)c1ccc(C(N)=O)c(CN2CCN(c3ccc(Cl)cc3)CC2)c1 | 15.5 µM | 1.16 µM | 13 | 
37 | CN(C)CCN(C)c1ccc(C#N)c(CN2CCN(c3ccc(Cl)nc3)CC2)c1 | 52.6 µM | 2.51 µM | 21 | 
38 | CN(C)CCN(C)c1ccc(C#N)c(CN2CCN(c3ccncc3)CC2)c1 | 44.7 µM | 2.74 µM | 16 | 
39 | CN(C)CCN(C)c1ccc(C#N)c(CN2CCC(c3ccc(Cl)cc3)CC2)c1 | 3.75 µM | 0.142 µM | 26 | 
40 | CNCCN(C)c1ccc(C#N)c(CN2CCN(c3ccc(Cl)cc3)CC2)c1 | 15.8 µM | 0.289 µM | 54 | 
41 | CN(C)CCN(C)c1ccc(C#N)c(CN2CCN(c3ccc([N+](=O)[O-])cc3)CC2)c1 | 12.8 µM | 0.314 µM | 40 | 
42 | CN(C)CCN(C)c1ccc(C#N)c(CN(C)c2ccc(Cl)cc2)c1 | 15.5 µM | 0.506 µM | 30.6 | bioavailability [10]: < 5%; EC50 (Hepatitis C virus [4]): 0.18 µM
43 | Cc1cc(CCCOc2c(C)cc(-c3noc(C(F)(F)F)n3)cc2C)on1 [PLECONARIL] |  |  |  | CC50 [11]: > 1.05 µM; EC50 (Coxsackievirus B3): 0.002 µM; selectivity ratio [12]: > 525
44 | Cc1ccc(NCc2cc(N3CCN(C)CC3)ccc2C#N)cc1 | 37.4 µM |  |  | bioavailability [10]: < 5%; EC50 (Hepatitis C virus [4]): 1.62 µM
45 | CN(C)CCN(C)c1ccc(C#N)c(CN2CCN(c3ccccc3)CC2)c1 | 50.2 µM | 0.902 µM | 55 | 
46 | Cc1ccc(N2CCN(Cc3cc(N(C)CCN(C)C)ccc3C#N)CC2)cc1 | 36.2 µM | 0.399 µM | 90 | 
47 | COc1ccc2c(O[C@@H]3C[C@H]4C(=O)N[C@]5(C(=O)NS(=O)(=O)C6CC6)C[C@H]5/C=C/CCCCN(C)C(=O)[C@@H]4C3)cc(-c3nc(C(C)C)cs3)nc2c1C |  |  |  | EC50 (Hepatitis C virus [9]): 0.0092 µM; EC50 (Hepatitis C virus [13]): > 1 µM
48 | CN(C)CCN(C)c1ccc(C#N)c(CN2CCN(c3ccc(Cl)cc3F)CC2)c1 | 13.2 µM | 0.205 µM | 64 | 

Reference: ChEMBL document CHEMBL4613269, “2-((4-Arylpiperazin-1-yl)methyl)benzonitrile Derivatives as Orally Available Inhibitors of Hepatitis C Virus with a Novel Mechanism of Action” (J Med Chem, 2020)
